Experimental data taken from ChEMBL document CHEMBL4152367, “Discovery of a Potent Thiazolidine Free Fatty Acid Receptor 2 Agonist with Favorable Pharmacokinetic Properties” (J Med Chem, 2018).
Values after ≈ are worked out from the molar mass of the structure shown. Active and inactive are the calls of the source. The rule behind the calls is not given here.

Tests used:
[1] = target: T1, Oxysterols receptor LXR-beta (Homo sapiens) (UniProt P55055); test: Agonist activity at human LXRbeta expressed in Escherichia coli assessed as induction of calcium flux at 10 uM by fluorimetry
T1 sequence (whole entry): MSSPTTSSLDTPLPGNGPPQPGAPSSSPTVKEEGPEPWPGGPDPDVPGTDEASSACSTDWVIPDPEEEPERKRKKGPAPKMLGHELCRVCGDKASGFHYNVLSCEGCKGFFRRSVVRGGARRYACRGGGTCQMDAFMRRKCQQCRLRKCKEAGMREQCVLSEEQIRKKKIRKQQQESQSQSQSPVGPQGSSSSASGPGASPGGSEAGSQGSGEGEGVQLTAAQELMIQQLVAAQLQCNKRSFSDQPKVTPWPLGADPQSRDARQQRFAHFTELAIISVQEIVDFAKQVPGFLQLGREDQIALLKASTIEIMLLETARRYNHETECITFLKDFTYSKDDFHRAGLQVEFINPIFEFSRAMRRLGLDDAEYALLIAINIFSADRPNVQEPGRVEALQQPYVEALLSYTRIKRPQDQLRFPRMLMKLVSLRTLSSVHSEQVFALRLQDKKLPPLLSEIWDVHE

[2] = Aqueous solubility of the compound in PBS buffer at pH 7.4 after 24 hrs by HPLC analysis; format: physicochemical
[3] = Clearance in Balb/c mouse primary hepatocytes per million cells after 2 hrs by LC-MS/MS analysis; format: ADME, cell-based, Hepatocyte; conditions: read-out: CLH
[4] = Chemical stability of the compound in FaSSIF after 2 hrs; format: physicochemical; conditions: read-out: Stability
How it was run: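 Simulated-fluid stability: 50 µM compound in FaSSIF or FaSSGF (from 10 mM DMSO stock), shaken at 37 °C for 0 and 120 min. Quenched with acetonitrile containing 0.5% HCOOH, centrifuged, supernatant by HPLC. Stability from peak area relative to the 0 min sample; duplicates, mean reported.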

[5] = target: T2, Peroxisome proliferator-activated receptor delta (Homo sapiens) (UniProt Q03181); test: Antagonist activity at human PPARdelta expressed in Escherichia coli assessed as inhibition of GW0742-induced calcium flux at 10 uM by fluorimetry
T2 sequence (whole entry): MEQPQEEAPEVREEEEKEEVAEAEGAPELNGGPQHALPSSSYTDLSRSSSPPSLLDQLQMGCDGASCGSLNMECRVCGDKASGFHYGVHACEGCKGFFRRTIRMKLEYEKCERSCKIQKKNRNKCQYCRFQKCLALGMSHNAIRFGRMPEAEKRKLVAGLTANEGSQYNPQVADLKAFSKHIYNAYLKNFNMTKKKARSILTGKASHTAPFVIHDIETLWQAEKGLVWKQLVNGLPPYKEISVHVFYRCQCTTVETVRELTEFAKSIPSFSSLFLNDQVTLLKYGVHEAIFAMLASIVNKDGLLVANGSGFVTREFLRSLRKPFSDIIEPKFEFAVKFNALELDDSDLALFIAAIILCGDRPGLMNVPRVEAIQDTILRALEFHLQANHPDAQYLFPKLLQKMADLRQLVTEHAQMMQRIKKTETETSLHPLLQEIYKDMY

[6] = AUC (0 to infinity) in Balb/c mouse at 5 mg/kg, ip by HPLC-MS/MS analysis; format: ADME, organism-based; parameters: dose 5 mg/kg, time infinity, route intraperitoneal; conditions: in vivo
[7] = target: T3, Peroxisome proliferator-activated receptor gamma (Homo sapiens) (UniProt P37231); test: Antagonist activity at human PPARgamma expressed in Escherichia coli assessed as inhibition of rosiglitazone-induced calcium flux at 10 uM by fluorimetry
T3 sequence (whole entry): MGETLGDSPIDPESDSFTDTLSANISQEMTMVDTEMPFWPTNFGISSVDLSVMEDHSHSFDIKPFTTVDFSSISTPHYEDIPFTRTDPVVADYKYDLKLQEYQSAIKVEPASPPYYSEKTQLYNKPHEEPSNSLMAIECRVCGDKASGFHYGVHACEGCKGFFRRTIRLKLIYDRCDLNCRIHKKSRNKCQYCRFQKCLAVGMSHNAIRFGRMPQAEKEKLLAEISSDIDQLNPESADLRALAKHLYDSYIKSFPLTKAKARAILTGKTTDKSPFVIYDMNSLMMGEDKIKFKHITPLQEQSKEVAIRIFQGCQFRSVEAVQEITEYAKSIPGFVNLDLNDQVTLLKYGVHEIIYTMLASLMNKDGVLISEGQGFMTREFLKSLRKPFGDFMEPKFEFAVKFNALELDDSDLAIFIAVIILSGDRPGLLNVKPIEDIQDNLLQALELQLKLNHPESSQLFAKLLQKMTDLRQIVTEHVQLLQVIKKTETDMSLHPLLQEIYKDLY

[8] = Cmax in Balb/c mouse at 10 mg/kg, po by HPLC-MS/MS analysis; format: ADME, organism-based; parameters: dose 10 mg/kg, route oral; conditions: in vivo
How it was run: (§1)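 Balb/c mice dosed at 5 mg/kg iv or 10 mg/kg po. Plasma concentrations over time used to derive t1/2, AUC0–∞, Vd and total clearance (iv), and tmax, Cmax, AUC0–∞ and oral bioavailability (po).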

[9] = target: T4, Peroxisome proliferator-activated receptor alpha (Homo sapiens) (UniProt Q07869); test: Agonist activity at human PPARalpha expressed in Escherichia coli assessed as induction of calcium flux at 10 uM by fluorimetry
T4 sequence (whole entry): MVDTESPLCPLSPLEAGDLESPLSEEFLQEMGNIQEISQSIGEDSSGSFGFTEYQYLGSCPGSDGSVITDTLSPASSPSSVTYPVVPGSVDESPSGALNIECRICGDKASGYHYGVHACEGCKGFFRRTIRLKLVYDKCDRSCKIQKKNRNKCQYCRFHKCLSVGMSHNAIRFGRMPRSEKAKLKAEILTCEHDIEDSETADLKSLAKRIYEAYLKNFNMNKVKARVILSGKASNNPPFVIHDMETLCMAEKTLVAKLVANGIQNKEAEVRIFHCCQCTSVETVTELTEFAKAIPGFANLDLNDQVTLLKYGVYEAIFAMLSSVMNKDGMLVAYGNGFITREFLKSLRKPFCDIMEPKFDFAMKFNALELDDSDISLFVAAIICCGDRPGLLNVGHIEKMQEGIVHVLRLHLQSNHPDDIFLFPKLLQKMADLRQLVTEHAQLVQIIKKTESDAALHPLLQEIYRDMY

[10] = Oral bioavailability in Balb/c mouse at 10 mg/kg by HPLC-MS/MS analysis; format: ADME, organism-based; conditions: in vivo; how it was run: as §1
[11] = target: T2, Peroxisome proliferator-activated receptor delta (Homo sapiens); test: Agonist activity at human PPARdelta expressed in Escherichia coli assessed as induction of calcium flux at 10 uM by fluorimetry

- Activity [1]: inactive
- solubility at 24 h [2]: 182 µM (≈ 80.6 µg/mL)
- hepatocyte CLint [3]: < 8 µL/min/1e6 cells
- remaining at 2 h [4]: 95%
- inhibition [5]: inactive
- AUC(0-inf) [6]: 1010 ng·h/mL
- inhibition [7]: inactive
- Cmax [8]: 2880 ng/mL
- Activity [9]: inactive
- bioavailability [10]: 32%
- Activity [11]: inactive
Structure (SMILES): Cc1noc(C)c1-c1ccc(C(=O)N2[C@@H](c3ccccc3Cl)SC[C@H]2C(=O)O)cc1
